Measurements from paper PMC12780242 (Scientific Reports, 2025).
Like-named read-outs stand apart in the source and are kept apart here.

Tests used:
[1] = system: AGC; details: cited from earlier work
[2] = system: patients with unresectable advanced or recurrent gastric cancer (AGC); experiment: Dose-finding cohort; type: in vivo, human; details: in combination with CapeOX
Summary of the method: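 Open-label multicenter phase I with standard 3 + 3 escalation. Pevonedistat dose levels were 20, 15 and 10 mg/m2. There was a single-agent lead-in dose on day 1, then a 7-day interval. Each 3-week cycle gave oxaliplatin 130 mg/m2 on day 1, oral capecitabine 1000 mg/m2/day twice daily about 12 h apart for 14 days, and pevonedistat on days 1, 3 and 5. The DLT window ran from the first lead-in dose to day 35 or the start of cycle 2, whichever came first. The RD also weighed adverse events in later cycles.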

[3] = Phase II trials for other cancers; cited from earlier work
[4] = system: gastric cancer cells; details: preclinical studies; cited from earlier work
[5] = system: CDT1; experiment: CDT1 immunohistochemistry in endoscopic tumor biopsies; type: in vivo, human
Summary of the method: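 Endoscopic tumor biopsies from gastric cancer patients, taken at screening and on day 2 after a single lead-in dose of pevonedistat given alone on day 1. Formalin-fixed paraffin-embedded sections stained by immunohistochemistry with a monoclonal anti-CDT1 antibody. Read-out is CDT1-positive cells.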

[6] = after failure of ≥ 2 chemotherapy regimens, pivotal Phase III trials
[7] = third-line or later treatment of AGC

Compound | Response rates [1, 6] | Patients experiencing disease progression as their best response [1, 7] | Response rates [1, 7] | Maximum tolerated dose of pevonedistat [2] | Recommended dose (RD) of pevonedistat ([2]; days 1, 3, 5 of a 3-week cycle) | RD of pevonedistat combined with chemotherapy [3] | Growth of gastric cancer cells [4] | Cullin–RING ligase substrates NRF2 and CDT1 in post-treatment tumor biopsies ([5]; in vivo) | Pevonedistat-NEDD8 adduct in post-treatment tumor biopsies ([5]; in vivo) | Patients with increased CDT1 expression ([5]; post-treatment tumor biopsy)
trifluridine/tipiracil | ≤ 10% | more than 50% | around 10% |  |  |  |  |  |  | 
Nivolumab | ≤ 10% | more than 50% | around 10% |  |  |  |  |  |  | 
NS(=O)(=O)OC[C@@H]1C[C@@H](n2ccc3c(N[C@H]4CCc5ccccc54)ncnc32)C[C@@H]1O [Pevonedistat] |  |  |  | 15 mg/m^2 | 15 mg/m^2 | 20–25 mg/m^2 | significantly suppresses the growth | increase | presence | 75%
CCc1c2c(nc3ccc(OC(=O)N4CCC(N5CCCCC5)CC4)cc13)-c1cc3c(c(=O)n1C2)COC(=O)[C@]3(O)CC [irinotecan] |  | more than 50% | around 10% |  |  |  |  |  |  | 
